Data reported in PubChem BioAssay AID588392 (Broad Institute, 2011).
Several values for one entry are separate records, joined by “and”; a condition that tells them apart may be missing. Identical values can stand only once.

Each molecule was assayed against Scavenger receptor class B member 1 (Mus musculus) (UniProt Q61009) (assay: inhibition of HDL lipid transfer via mSR-BI – ldlA[mSR-BI] CHO cells, powder samples, set 2, dose response (AID 588392)). Conditions: DiI-HDL uptake fluorescence, 3 h;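 active = compounds lowering labeled HDL uptake with a fitted AC50 at most ten times their top tested dose (actives reach about 20 µM in these data); inconclusive = flat partial inhibition of 30 to 70 percent, or poor fit; inactive = the rest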.
Sequence of Scavenger receptor class B member 1 (Mus musculus) (Q61009 whole entry, looked up): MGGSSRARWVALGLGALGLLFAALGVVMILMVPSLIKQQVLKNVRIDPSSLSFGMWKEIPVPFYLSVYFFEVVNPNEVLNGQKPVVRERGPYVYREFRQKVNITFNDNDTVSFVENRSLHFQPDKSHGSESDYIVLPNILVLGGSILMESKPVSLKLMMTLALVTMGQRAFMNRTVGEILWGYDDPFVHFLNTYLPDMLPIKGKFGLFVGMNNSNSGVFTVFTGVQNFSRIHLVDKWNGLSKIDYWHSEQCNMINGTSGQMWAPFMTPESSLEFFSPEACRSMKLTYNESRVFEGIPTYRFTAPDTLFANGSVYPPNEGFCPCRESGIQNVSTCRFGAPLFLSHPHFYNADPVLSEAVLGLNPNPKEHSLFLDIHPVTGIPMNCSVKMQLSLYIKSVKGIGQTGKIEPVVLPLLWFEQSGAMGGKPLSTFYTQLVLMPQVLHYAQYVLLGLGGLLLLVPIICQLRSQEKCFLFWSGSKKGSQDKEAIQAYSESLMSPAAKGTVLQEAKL
How it was run: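 System: ldlA[mSR-BI] CHO cells, LDL receptor-deficient, overexpressing murine SR-BI; Probe or stimulus: DiI-labeled HDL, 10 µg/mL final; Doses: compounds delivered by pin transfer; Schedule: overnight plating, 3 h uptake at 37 °C; Measured by: DiI fluorescence, ex 550/em 595 nm, bottom read; Evaluation: HDL uptake from DiI signal, decrease indicating inhibition.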

AC50, active:
CC(C(=O)NC1CCCC1)N(C(=O)Cn1nnc(-c2cccc(F)c2)n1)C1CCCCC1 (centres undefined) 379 nM
CCC(=O)N1CCc2cc(-c3csc(NC(=O)c4cccc(OC)n4)n3)ccc21 528 nM
COc1ccc(-c2cc(CC(=O)N(C3CCCCC3)C(C)C(=O)NC3CCCC3)no2)cc1OC (centres undefined) 15.4 nM
CCC(=O)N1CCc2cc(-c3csc(NC(=O)c4cccc(OC(F)(F)F)c4)n3)ccc21 40.8 nM
CCC(=O)N1CCc2cc(-c3csc(NC(=O)c4ccco4)n3)ccc21 53.7 nM
O=C(Nc1nc(-c2ccc3c(c2)CCN3)cs1)c1ccco1 44.7 nM
CCC(=O)N1CCc2cc(-c3csc(NC(=O)c4cc(OC)cc(OC)c4)n3)ccc21 4.33 nM
Cc1ccc(-c2nnn(CC(=O)N(C3CCCCC3)C(C)C(=O)NC3CCCC3)n2)cc1 (centres undefined) 493 nM
CCC(=O)N1CCc2cc(-c3cnc(NC(=O)c4ccco4)[nH]3)ccc21 10100 nM
CCCCCCC1CCC/C1=N\NC(N)=S (centres undefined) 7.1 nM
CCC(=O)N1CCc2cc(-c3coc(N)n3)ccc21 20000 nM
CCC(=O)N1CCc2cc(-c3coc(NC(=O)c4ccco4)n3)ccc21 18900 nM
CS(=O)(=O)N1CCc2cc(-c3csc(NC(=O)c4ccco4)n3)ccc21 386 nM
CC(C(=O)NC1CCCC1)N(C(=O)Cn1nnc(-c2ccc(Cl)cc2)n1)C1CCCCC1 (centres undefined) 275 nM
CC(C(=O)NC1CCCC1)N(C(=O)Cn1nnc(-c2ccccc2Cl)n1)C1CCCCC1 (centres undefined) 3810 nM
O=C(CN(C(=O)Cn1nnc(-c2ccc3c(c2)OCO3)n1)C1CCCCC1)NC1CCCC1 12.6 nM
CCC(=O)N1CCc2cc(-c3csc(NC(=O)c4cccc(OC)c4)n3)ccc21 39.9 nM
CC(C)C(=O)N1CCc2cc(-c3csc(NC(=O)c4ccco4)n3)ccc21 238 nM
CCC(=O)N1CCc2cc(-c3csc(NC(=O)c4ccc(F)c(OC)c4)n3)ccc21 38 nM
COC(=O)N1CCc2cc(-c3csc(NC(=O)c4ccco4)n3)ccc21 6840 nM
CC(C(=O)NC1CCCC1)N(C(=O)Cn1nnc(-c2ccc(F)cc2)n1)C1CCCCC1 (centres undefined) 125 nM
C[C@@H]1CN([C@H](C)CO)C(=O)c2cc(NC(=O)Cc3cn(C)c4ccccc34)ccc2O[C@H]1CN(C)S(=O)(=O)c1ccc(Cl)cc1 81 nM and 268 nM
COc1ccc(-c2nnn(CC(=O)N(C3CCCCC3)C(C)C(=O)NC3CCCC3)n2)cc1OC (centres undefined) 72.5 nM
CC(C(=O)NC1CCCC1)N(C(=O)Cn1nnc(-c2ccc3c(c2)OCO3)n1)C1CCCCC1 (centres undefined) 24.3 nM
O=C(Nc1nc(-c2ccc3c(c2)CCN3C(=O)C2CC2)cs1)c1ccco1 186 nM
COc1ccc(-c2nnn(CC(=O)N(CC(=O)NC3CCCC3)C3CCCCC3)n2)cc1OC 8.98 nM
COc1cccc(-c2nnn(CC(=O)N(C3CCCCC3)C(C)C(=O)NC3CCCC3)n2)c1 (centres undefined) 180 nM
CC(C(=O)NC1CCCC1)N(C(=O)Cn1nnc(-c2ccccc2F)n1)C1CCCCC1 (centres undefined) 617 nM
CCC(=O)N1CCc2cc(-c3cnc(NC(C)=O)[nH]3)ccc21 1700 nM
